Source: ChEMBL document CHEMBL4402513, “Bio-Inspired Dual-Selective BCL-2/c-MYC G-Quadruplex Binders: Design, Synthesis, and Anticancer Activity of Drug-like Imidazo[2,1-i]purine Derivatives” (J Med Chem, 2020)
Calls of active or inactive are those of the source. The rule behind the calls is not given here.

Columns and labels:
[1] = test system: Quadruplex DNA; experiment: Binding affinity to synthetic c-MYC G4 quadruplex DNA assessed as change in melting temperature at 10 molar equiv to DNA measured after 10 mins by circular dichroism melting analysis; format: nucleic-acid assay
Method in brief: (§1)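 CD melting of folded DNA (G4 10 µM, duplex 15 µM) in 20 mM KCl, 5 mM KH2PO4 (pH 7.0), without and with 10 molar equivalents of ligand. Tm was taken from curve fitting, and ΔTm = Tm(DNA+ligand) − Tm(DNA). Runs were done in triplicate and averaged.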

[2] = Binding affinity to synthetic 20-mer hairpin duplex DNA assessed as change in melting temperature at 10 molar equiv to DNA measured after 10 mins by circular dichroism melting analysis; method in brief: as §1
[3] = test system: Quadruplex DNA; experiment: Binding affinity to human telomeric 23 G4 quadruplex DNA assessed as change in melting temperature at 10 molar equiv to DNA measured after 10 mins by circular dichroism melting analysis; format: nucleic-acid assay; method in brief: as §1
[4] = test system: Quadruplex DNA; experiment: Binding affinity to synthetic c-KIT1 G4 quadruplex DNA assessed as change in melting temperature at 10 molar equiv to DNA measured after 10 mins by circular dichroism melting analysis; format: nucleic-acid assay; method in brief: as §1
[5] = test system: Quadruplex DNA; experiment: Binding affinity to synthetic BCL2 G4 quadruplex DNA assessed as change in melting temperature at 10 molar equiv to DNA measured after 10 mins by circular dichroism melting analysis; format: nucleic-acid assay; method in brief: as §1
[6] = test system: Jurkat; experiment: Down regulation of c-MYC mRNA expression in human Jurkat cells at 25 uM measured after 24 hrs by RT-qPCR analysis relative to control; format: functional
Method in brief: (§2)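 Jurkat cells were treated 24 h at 25 µM, and total RNA was extracted with TRI Reagent. 0.5 µg RNA was reverse transcribed with MMLV RT and random primers (22 °C 10 min, 42 °C 60 min). SYBR qPCR ran 40 cycles (95/59/72 °C) in duplicate with GAPDH as reference. Relative expression was calculated by the […] method from at least three independent experiments.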

[7] = test system: Jurkat; experiment: Down regulation of BCL2 mRNA expression in human Jurkat cells at 25 uM measured after 24 hrs by RT-qPCR analysis relative to control; format: functional; method in brief: as §2
[8] = test system: Jurkat; experiment: Down regulation of BCL2 expression in human Jurkat cells at 25 uM measured after 24 hrs by Western blot analysis relative to control; format: functional
Method in brief: (§3)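 Jurkat cells treated 24 h at 25 µM were lysed in 50 mM Hepes pH 7.4, 50 mM NaCl, 1% Triton with protease inhibitors. Protein was quantified by Bradford and run on 10% SDS-PAGE to nitrocellulose. Blots were probed with anti-Bcl-2, anti-c-Myc and anti-β-actin and detected by ECL. Densitometry was normalised to β-actin and expressed as % of control; three independent experiments.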

[9] = test system: Jurkat; experiment: Induction of apoptosis in human Jurkat cells assessed as late apoptotic cells at 25 uM measured after 48 hrs by Annexin V-FITC/propidium iodide staining based flow cytometry (reference value: 1.4%); format: functional
[10] = test system: Jurkat; experiment: Induction of apoptosis in human Jurkat cells assessed as early apoptotic cells at 25 uM measured after 48 hrs by Annexin V-FITC/propidium iodide staining based flow cytometry (reference value: 0.3%); format: functional
[11] = test system: Jurkat; experiment: Cytotoxicity against human Jurkat cells assessed as cell viability at 50 uM measured after 48 hrs by combined MTT and trypan blue staining based cell counting assay relative to control; format: functional; settings: read-out: Activity
Method in brief: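 Cells were seeded at 10^4/well (HDF 10^3), grown 24 h, then treated 48 h at 5–100 µM in 0.5% v/v DMSO. Read-outs were MTT (1 h, 37 °C, absorbance 550 nm; Jurkat handled by centrifugation) combined with trypan blue live/dead counting into a survival index versus untreated cells. IC50 came from nonlinear regression, n = 6 per experiment ×3 (n = 18), mean ± SEM.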

[12] = test system: Jurkat; experiment: Down regulation of c-MYC expression in human Jurkat cells at 25 uM measured after 24 hrs by Western blot analysis relative to control; format: functional; method in brief: as §3
[13] = test system: Jurkat; experiment: Induction of apoptosis in human Jurkat cells assessed as viable cells at 25 uM measured after 48 hrs by Annexin V-FITC/propidium iodide staining based flow cytometry (reference value: 97%); format: functional; settings: read-out: Activity
[14] = test system: Quadruplex DNA; experiment: Binding affinity to synthetic c-MYC G4 quadruplex DNA assessed as change in chiral structure at 10 molar equiv to DNA measured after 10 mins by circular dichroism spectroscopic analysis; format: nucleic-acid assay
Method in brief: (§4)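 CD spectra of annealed DNA in 20 mM KCl, 5 mM KH2PO4 (pH 7.0). G4 DNAs were at 10 µM and duplex at 15 µM. Ligand (10 mM DMSO stock) was added at 10 molar equivalents. Spectra were recorded 10 min after addition at 20 °C over 230–360 nm, averaged over three scans and baseline corrected.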

[15] = Binding affinity to synthetic 20-mer hairpin duplex DNA assessed as change in chiral structure at 10 molar equiv to DNA measured after 10 mins by circular dichroism spectroscopic analysis; method in brief: as §4
[16] = test system: Quadruplex DNA; experiment: Binding affinity to human telomeric 23 G4 quadruplex DNA assessed as change in chiral structure at 10 molar equiv to DNA measured after 10 mins by circular dichroism spectroscopic analysis; format: nucleic-acid assay; method in brief: as §4
[17] = test system: Quadruplex DNA; experiment: Binding affinity to synthetic BCL2 G4 quadruplex DNA assessed as change in chiral structure at 10 molar equiv to DNA measured after 10 mins by circular dichroism spectroscopic analysis; format: nucleic-acid assay; method in brief: as §4
[18] = test system: Quadruplex DNA; experiment: Binding affinity to synthetic c-KIT1 G4 quadruplex DNA assessed as change in chiral structure at 10 molar equiv to DNA measured after 10 mins by circular dichroism spectroscopic analysis; format: nucleic-acid assay; method in brief: as §4

| SMILES | ΔTm [1] [°C] | ΔTm [2] [°C] | ΔTm [3] [°C] | ΔTm [4] [°C] | ΔTm [5] [°C] | Activity [14] | Activity [15] | Activity [16] | Activity [17] | Activity [18] | further results |
| --- | --- | --- | --- | --- | --- | --- | --- | --- | --- | --- | --- |
| CN(C)c1ccc(-c2nc3c4ncn(CCCNC(=N)N)c4ncn3c2NC(C)(C)C)cc1 | 2.5 | 0.2 | 0.6 | 2.1 | 2.8 | – | – | – | – | – | – |
| CN(C)CCCn1cnc2c1ncn1c(NC(C)(C)C)c(-c3ccc(N4CCOCC4)cc3)nc21 | 9.5 | 9.7 | 3.8 | 5.1 | 10.1 | – | – | – | – | – | – |
| CN(C)CCCn1cnc2c1ncn1c(NC(C)(C)C)c(-c3ccccc3F)nc21 | 11.5 | 0.2 | 1.2 | 2.6 | 8.2 | – | – | – | – | – | Activity [6]: 56%; Activity [7]: 43%; Activity [8]: Active; Activity [9]: 68%; Activity [10]: 13%; viability at 50 µM [11]: 60%; Activity [12]: Active; viability at 25 µM [13]: 16% |
| CN(C)c1ccc(-c2nc3c4ncn(CCN5CCOCC5)c4ncn3c2NC(C)(C)C)cc1 | 7.2 | 1.9 | 2.4 | 5.2 | 9.2 | inactive | inactive | inactive | inactive | inactive | – |
| CC(C)(C)Nc1c(-c2ccc(Cl)cc2)nc2[nH]c(=O)c3ncn(CCN4CCOCC4)c3n12 | – | – | – | – | – | inactive | inactive | inactive | inactive | inactive | deltaTm [1]: inactive; deltaTm [2]: inactive; deltaTm [3]: inactive; deltaTm [4]: inactive; deltaTm [5]: inactive |
